These results are taken from ChEMBL document CHEMBL1165974, “Novel pyrazole derivatives: synthesis and evaluation of anti-angiogenic activity” (Bioorg Med Chem, 2010).

Calls of active or inactive are those of the source. The calls are words filed in the database; no cut-off is given here.

Assay [1] is described as follows: Antiangiogenic activity in MAEC assessed as inhibition of cell proliferation after 5 days by Coulter counting analysis. Particulars: Mus musculus, 120 h. It is filed as functional. Summed up:
(§1)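 Cells seeded at 10,000 cells per cm2; after 16 h given fresh medium containing test compounds. Trypsinized on day 5 and counted by Coulter counter. […] Tumour lines kept in DMEM with 10 mM Hepes and 10% FBS.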

Assay [2] is described as follows: Antiangiogenic activity in BAEC assessed as inhibition of cell proliferation after 5 days by Coulter counting analysis. Format: functional, cell-based. Particulars: Bos taurus, 120 h. The procedure, abridged:
as §1

Assay [3] relates to HeLa. The experiment in a line: Cytostatic activity against human HeLa cells after 5 days by Coulter counting analysis. Format: functional, cell-based. Particulars: 120 h. The procedure, abridged: as §1
Assay [4] relates to MCF7. Description: Cytostatic activity against human MCF7 cells after 5 days by Coulter counting analysis. Format: functional, cell-based. Particulars: MCF7, 120 h. The procedure, abridged:
as §1

For assay [5], the species on record is Gallus gallus. Description: Antiangiogenic activity in chicken embryo chorioallantoic membrane model assessed as inhibition of VEGF-induced angiogenesis at 50 nmol after 2 days by photographic analysis.
A short description of assay [6]: Antiangiogenic activity in MAEC assessed as inhibition of cell migration-associated wound closure at 50 uM after 8 hrs imaging analysis. As to conditions: Mus musculus. It is filed as functional. The procedure, abridged: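 Confluent MAEC monolayers wounded with a 1.0-mm wide tip, then incubated in fresh medium with 10% FCS plus compound (10 and 50 μM). At 8 h, wounds photographed; cells invading the wound quantified by computerized analysis of digitized images. Results as mean ± SEM.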

The species named for assay [7] is Gallus gallus. Description: Antiangiogenic activity in chicken embryo chorioallantoic membrane model assessed as complete inhibition of VEGF-induced angiogenesis at 50 nmol after 2 days by photographic analysis.

With `O=C(O)/C=C/c1cn(-c2ccc(O)cc2)nc1-c1ccc(O)cc1`, the IC50 in assay [1] is > 100 µM.
Take `O=Cc1cn(-c2ccc(O)cc2)nc1-c1ccccc1`: the IC50 in assay [1] was > 100 µM; in assay [2], 64 µM; in assay [3], 79 µM; in assay [4] it was 47 µM. The inhibition result in assay [5] is “inactive”.
In the case of `CCOC(=O)/C=C/c1cn(-c2ccc(O)cc2)nc1-c1cccc(O)c1`, the IC50 in assay [1] was 14 µM.
On the same count and under the same terms, the figure for `O=C(O)/C=C/c1cn(-c2ccc(O)cc2)nc1-c1ccccc1` is > 100 µM.
The same measure, in the same setting: to `O=C(O)/C=C/c1cn(-c2ccc(O)cc2)nc1-c1ccc(O)c(O)c1` belongs > 100 µM; to `O=C(O)/C=C/c1cn(-c2ccc(O)cc2)nc1-c1cc(O)ccc1O`, > 100 µM.
For the compound `O=Cc1cn(-c2ccc(O)cc2)nc1-c1ccc(O)c(O)c1`, the IC50 was determined as 12 µM in assay [1], 17 µM in assay [2], 39 µM in assay [3] and 24 µM in assay [4]. In addition, the inhibition result in assay [5] was “Toxic”.
Consider `CCOC(=O)/C=C/c1cn(-c2ccc(O)cc2)nc1-c1ccc(O)c(O)c1`, for which the IC50 in assay [1] stood at 6.2 µM.
Turning to `O=c1c2cn(-c3ccc(O)cc3)nc2c2c(O)ccc(O)c2n1O`, in assay [5], the inhibition result is “Active”.
Take `O=C(O)/C=C/c1cn(-c2ccc(O)cc2)nc1-c1cccc(O)c1`: the IC50 in assay [1] was > 100 µM.
Consider `O=c1c2cn(-c3ccc(O)cc3)nc2c2cc(O)ccc2n1O`, for which the inhibition at 50 µM in assay [6] stood at 76%. Further, the IC50 in assay [1] amounted to 25 µM; in assay [2], 38 µM; in assay [3], 37 µM; in assay [4], 26 µM. Also, in assay [5], the inhibition stood at 64%. In addition, the inhibition result in assay [7] was “Active”.
As to `O=c1c2cn(-c3ccc(O)cc3)nc2c2ccccc2n1O`, the IC50 in assay [1] turned out to be 7 µM; in assay [2], 4.6 µM; in assay [3], 8.9 µM; in assay [4], 5.8 µM. Further, the inhibition result in assay [5] is “Active”.
For `O=Cc1cn(-c2ccc(O)cc2)nc1-c1cccc(O)c1`, in that order: 42 µM, 29 µM, 37 µM, 29 µM and 50%.
For `O=c1c2cn(-c3ccc(O)cc3)nc2c2ccc(O)cc2n1O`, in that order: 42 µM, 52 µM, 38 µM, 25 µM and “Active”.
As for `O=c1c2cn(-c3ccc(O)cc3)nc2c2cc(O)c(O)cc2n1O`, the inhibition entry in assay [5] is “Active”.
For the compound `CCOC(=O)/C=C/c1cn(-c2ccc(O)cc2)nc1-c1ccc(O)cc1`, in assay [1], the IC50 stood at 25 µM.
Take `O=Cc1cn(-c2ccc(O)cc2)nc1-c1ccc(O)cc1`: the IC50 was determined as 44 µM in assay [1], 32 µM in assay [2], 37 µM in assay [3] and 38 µM in assay [4]. Besides, the inhibition in assay [5] came to 48%.
On to `O=Cc1cn(-c2ccc(O)cc2)nc1-c1cc(O)ccc1O`, for which the IC50 was 43 µM in assay [1], ≥ 100 µM in assay [2], ≥ 100 µM in assay [3] and ≥ 100 µM in assay [4]. Also, in assay [5], the inhibition entry was “Toxic”.
Take `CCOC(=O)/C=C/c1cn(-c2ccc(O)cc2)nc1-c1ccccc1`: the IC50 in assay [1] came out at 29 µM.
Still for that read-out and setting: the figure for `CCOC(=O)/C=C/c1cn(-c2ccc(O)cc2)nc1-c1cc(O)ccc1O` is 12 µM.

A word on the IC50: it is the point on the concentration scale where inhibition reaches its midpoint. Usually inhibition stands for how much of the control response was suppressed.
